ChEMBL document CHEMBL1177787, “In vitro and in vivo antimalarial evaluation of semi-synthetic derivatives of gomphostenin” (Bioorg Med Chem Lett, 2010)

These compounds were tested on Plasmodium berghei (assay: Antimalarial activity against chloroquine-sensitive Plasmodium berghei ANKA infected in Swiss mice (Mus musculus) assessed as parasitaemia at 50 mg/kg, perorally for 4 days measured on day 5). Conditions: route oral.
Type: functional
In short: (§1)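 Four-day suppressive test: Swiss albino mice inoculated i.p. on day 0 with 0.2 ml infected blood carrying about 1 × 10⁷ P. berghei ANKA parasitized RBC. Compounds suspended in saline with 0.5% Tween-80 and given orally from shortly after inoculation, day 0–3. Groups of five mice; the vehicle group was the negative control. Tail-blood thin films were read on day 4 (fifth day), counting parasitized cells per 600 erythrocytes.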
`CC1=CC(=O)C[C@H]2[C@](C)(CCC3=CCOC3=O)[C@H](COCc3ccc(F)cc3)CC[C@]12C` showed an Activity of 26.4%. `CC1=CC(=O)C[C@H]2[C@](C)(CCC3=CCOC3=O)[C@H](COCc3ccc(C(F)(F)F)cc3)CC[C@]12C` showed an Activity of 17.5%.

Each compound was assayed on Plasmodium berghei (assay: Antimalarial activity against chloroquine-sensitive Plasmodium berghei ANKA infected in Swiss mice (Mus musculus) assessed as parasitaemia at 100 mg/kg, perorally for 4 days measured on day 5). Conditions: route oral.
Type: functional
In short: as §1
Compound `CC1=CC(=O)C[C@H]2[C@](C)(CCC3=CCOC3=O)[C@H](COCc3ccc(F)cc3)CC[C@]12C` has an Activity of 22.3%. `CC1=CC(=O)C[C@H]2[C@](C)(CCC3=CCOC3=O)[C@H](COCc3ccc(C(F)(F)F)cc3)CC[C@]12C` gave an Activity of 12.4%.

Each compound was assayed on Plasmodium berghei (assay: Antimalarial activity against chloroquine-sensitive Plasmodium berghei ANKA infected in Swiss mice (Mus musculus) assessed as suppression of parasitaemia at 100 mg/kg, perorally for 4 days measured on day 5 relative to control). Conditions: route oral.
Type: functional
In short: as §1
`CC1=CC(=O)C[C@H]2[C@](C)(CCC3=CCOC3=O)[C@H](COCc3ccc(F)cc3)CC[C@]12C` gave an inhibition in vivo at 100 mg/kg of 33.2%. In the case of `CC1=CC(=O)C[C@H]2[C@](C)(CCC3=CCOC3=O)[C@H](COCc3ccc(C(F)(F)F)cc3)CC[C@]12C`, the inhibition in vivo at 100 mg/kg is reported as 63.2%.

Each compound was assayed on Plasmodium berghei (assay: Antimalarial activity against chloroquine-sensitive Plasmodium berghei ANKA infected in Swiss mice (Mus musculus) assessed as suppression of parasitaemia at 50 mg/kg, perorally for 4 days measured on day 5 relative to control). Conditions: route oral.
Type: functional
In short: as §1
For `CC1=CC(=O)C[C@H]2[C@](C)(CCC3=CCOC3=O)[C@H](COCc3ccc(F)cc3)CC[C@]12C`, the inhibition in vivo at 50 mg/kg was 21.7%. For `CC1=CC(=O)C[C@H]2[C@](C)(CCC3=CCOC3=O)[C@H](COCc3ccc(C(F)(F)F)cc3)CC[C@]12C`, the inhibition in vivo at 50 mg/kg was 48.4%.

The compounds below were run on Plasmodium berghei (assay: Antimalarial activity against chloroquine-sensitive Plasmodium berghei ANKA infected in Swiss mice (Mus musculus) assessed as parasitaemia at 5 mg/kg, perorally for 4 days measured on day 5). Conditions: route oral.
Type: functional
In short: as §1
With `CCN(CC)CCCC(C)Nc1ccnc2cc(Cl)ccc12.O=P(O)(O)O.O=P(O)(O)O` (configuration not stated) [CHLOROQUINE PHOSPHATE] the Activity was 1.07%.

These compounds were tested on Plasmodium berghei (assay: Antimalarial activity against chloroquine-sensitive Plasmodium berghei ANKA infected in Swiss mice (Mus musculus) assessed as parasitaemia at 150 mg/kg, perorally for 4 days measured on day 5). Conditions: route oral.
Type: functional
In short: as §1
In the case of `CC1=CC(=O)C[C@H]2[C@](C)(CCC3=CCOC3=O)[C@H](COCc3ccc(F)cc3)CC[C@]12C`, the Activity is reported as 10.3%. In the case of `CC1=CC(=O)C[C@H]2[C@](C)(CCC3=CCOC3=O)[C@H](COCc3ccc(C(F)(F)F)cc3)CC[C@]12C`, the Activity is reported as 11.5%.

Each compound was assayed on Plasmodium berghei (assay: Antimalarial activity against chloroquine-sensitive Plasmodium berghei ANKA infected in Swiss mice (Mus musculus) assessed as suppression of parasitaemia at 150 mg/kg, perorally for 4 days measured on day 5 relative to control). Conditions: route oral.
Type: functional
In short: as §1
With `CC1=CC(=O)C[C@H]2[C@](C)(CCC3=CCOC3=O)[C@H](COCc3ccc(F)cc3)CC[C@]12C` the inhibition in vivo at 150 mg/kg was 69.4%. In the case of `CC1=CC(=O)C[C@H]2[C@](C)(CCC3=CCOC3=O)[C@H](COCc3ccc(C(F)(F)F)cc3)CC[C@]12C`, the inhibition in vivo at 150 mg/kg is reported as 65.9%.

The compounds below were run on Plasmodium falciparum (assay: Antiplasmodial activity against chloroquine-sensitive Plasmodium falciparum MRC2 infected in human erythrocytes after 24 hrs by Giemsa staining). Conditions: MRC2, 24 h.
Type: functional, organism-based
In short: (§2)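 Parasites grown in human B(+) erythrocytes in RPMI-1640 with 25 mM HEPES, 10% human AB(+) serum, 0.2% sodium bicarbonate, 5% CO2. Ring-stage cultures synchronized, parasitemia set to 1–1.5% with fresh RBC. Twofold serial dilutions (ethanol stock, final ethanol ≤0.5%), duplicate wells, 37 °C for 24 h. Giemsa smears: schizonts per 100 asexual parasites; inhibition = (1 − Nt/Nc) × 100; IC50 derived.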
Compound `CC1=CC(=O)C[C@H]2[C@](C)(CCC3=CCOC3=O)[C@H](COC(=O)OCc3ccccc3)CC[C@]12C` has an IC50 of 42.2 µM. Work on `CC1=CC(=O)C[C@H]2[C@](C)(CCC3=CCOC3=O)[C@H](COCc3ccc(Cl)cc3)CC[C@]12C` yielded an IC50 of 14 µM. With `CC1=CC(=O)C[C@H]2[C@](C)(CCC3=CCOC3=O)[C@H](COC(=O)C(C)(C)C)CC[C@]12C` the IC50 was 78.5 µM. For `COc1ccc(COC(=O)OC[C@@H]2CC[C@]3(C)C(C)=CC(=O)C[C@H]3[C@]2(C)CCC2=CCOC2=O)cc1`, the IC50 was 37.6 µM. `CC1=CC(=O)C[C@H]2[C@](C)(CCC3=CCOC3=O)[C@H](COCc3ccc(F)cc3)CC[C@]12C` gave an IC50 of 8.3 µM. `CC1=CC(=O)C[C@H]2[C@](C)(CCC3=CCOC3=O)[C@H](COS(C)(=O)=O)CC[C@]12C` showed an IC50 of 69.9 µM. `COC[C@@H]1CC[C@]2(C)C(C)=CC(=O)C[C@H]2[C@]1(C)CCC1=CCOC1=O` was tested, and the IC50 was 94.4 µM. `CC1=CC(=O)C[C@H]2[C@](C)(CCC3=CCOC3=O)[C@H](COCc3ccc(C(F)(F)F)cc3)CC[C@]12C` gave an IC50 of 4.8 µM. `CC1=CC(=O)C[C@H]2[C@](C)(CCC3=CCOC3=O)[C@H](COS(=O)(=O)c3ccc(C)cc3)CC[C@]12C` was tested, and the IC50 was 26.1 µM.

The compounds below were run on Plasmodium falciparum (assay: Antiplasmodial activity against chloroquine-resistant Plasmodium falciparum RKL9 after 24 hrs by Giemsa staining). Conditions: RKL9, 24 h.
Type: functional, organism-based
In short: as §2
`CC1=CC(=O)C[C@H]2[C@](C)(CCC3=CCOC3=O)[C@H](COC(=O)OCc3ccccc3)CC[C@]12C` showed an IC50 of 43.9 µM. `CC1=CC(=O)C[C@H]2[C@](C)(CCC3=CCOC3=O)[C@H](COCc3ccc(Cl)cc3)CC[C@]12C` was tested, and the IC50 was 18.8 µM. `CC1=CC(=O)C[C@H]2[C@](C)(CCC3=CCOC3=O)[C@H](COC(=O)C(C)(C)C)CC[C@]12C` was tested, and the IC50 was 84.9 µM. In the case of `COc1ccc(COC(=O)OC[C@@H]2CC[C@]3(C)C(C)=CC(=O)C[C@H]3[C@]2(C)CCC2=CCOC2=O)cc1`, the IC50 is reported as 47.7 µM. `CC1=CC(=O)C[C@H]2[C@](C)(CCC3=CCOC3=O)[C@H](COCc3ccc(F)cc3)CC[C@]12C` was tested, and the IC50 was 8.1 µM. For `CC1=CC(=O)C[C@H]2[C@](C)(CCC3=CCOC3=O)[C@H](COS(C)(=O)=O)CC[C@]12C`, the IC50 was 73.3 µM. In the case of `COC[C@@H]1CC[C@]2(C)C(C)=CC(=O)C[C@H]2[C@]1(C)CCC1=CCOC1=O`, the IC50 is reported as 88.9 µM. `CC1=CC(=O)C[C@H]2[C@](C)(CCC3=CCOC3=O)[C@H](COCc3ccc(C(F)(F)F)cc3)CC[C@]12C` gave an IC50 of 4.4 µM. In the case of `CC1=CC(=O)C[C@H]2[C@](C)(CCC3=CCOC3=O)[C@H](COS(=O)(=O)c3ccc(C)cc3)CC[C@]12C`, the IC50 is reported as 45.8 µM.

Each compound was assayed on Plasmodium berghei (assay: Antimalarial activity against chloroquine-sensitive Plasmodium berghei ANKA infected in Swiss mice (Mus musculus) assessed as suppression of parasitaemia at 5 mg/kg, perorally for 4 days measured on day 5 relative to control). Conditions: route oral.
Type: functional
In short: as §1
Work on `CCN(CC)CCCC(C)Nc1ccnc2cc(Cl)ccc12.O=P(O)(O)O.O=P(O)(O)O` (configuration not stated) [CHLOROQUINE PHOSPHATE] yielded an inhibition in vivo at 5 mg/kg of 96.8%.
